Active and inactive are the calls of the source.
Legend:
Hepatitis C virus [1] = experiment: Antiviral activity against HCV 1a H77 infected in human HuH7 cells assessed as viral RNA level after 72 hrs by quantitative reverse transcriptase PCR; assay type: functional, organism-based, Hepacivirus hominis; conditions: genotype 1a H77, Huh-7, 72 h
In short: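 Replicon cells (Huh7-Luc at 3,000/well; con1b S2204I or 1a H77 P1496L/S2204I at 6,000/well) exposed to a dilution range for 72 h in 0.5% DMSO without G418. Lysates reverse transcribed 30 min at 42°C with an HCV 5′UTR primer and an RPL13A control. Inhibition from threshold-cycle difference versus mock; EC50 taken from the dose-response curve.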

[2] = system: Human immunodeficiency virus 1; experiment: Antiviral activity against Human immunodeficiency virus 1 3b infected in human MT4 cells at 10 to 100 uM; assay type: functional, organism-based
In short: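 HIV-1 IIIB in MT-4 cells, enhanced green fluorescent protein-based read-out. Highest concentration tested 10 to 100 μM.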

Hepatitis C virus [3] = experiment: Antiviral activity against HCV 1b infected in human HuH7 cells assessed as log reduction in viral RNA level at 5 nM after 9 days by qRT-PCR; assay type: functional, organism-based; conditions: Hepacivirus hominis, genotype 1b, Huh-7
In short: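 Nine-day assay: replicon cells at 500 cells/well without G418, compound alone or with IFN-α. Medium with compounds refreshed every 3 days; cells harvested on days 3, 6 and 9 at 37°C, 5% CO2. HCV RNA measured by qRT-PCR and normalized to RPL13A.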

[4] = Ratio of AUC (0 to 31 hrs) in Sprague-Dawley rat heart to AUC (0 to 31 hrs) in Sprague-Dawley rat plasma at 40 mg/kg, po administered as single dose; assay type: ADME, organism-based; parameters: dose 40 mg/kg, route oral
In short: (§1)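 Male specific-pathogen-free Sprague-Dawley rats (200–300 g), three per group, single gastric intubation at 2 ml/kg of a vitamin E TPGS–PEG 400 solution; food and water ad libitum. Plasma sampled 30 min to 31 h; tissues dissected from oral groups. LC-MS/MS (LLOQ 1 ng/ml plasma, 5 ng/g tissue); noncompartmental analysis; ratios from mean of three rats.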

Hepatitis C virus [5] = experiment: Antiviral activity against Hepatitis C virus in presence of 1 mg/ml alpha-1 acid glycoprotein
[6] = Half life (8 to 24 hrs) in Sprague-Dawley rat plasma at 40 mg/kg, po; assay type: ADME, organism-based; parameters: dose 40 mg/kg, route oral
In short: (§2)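 Male SPF Sprague-Dawley rats (200–300 g), three per group. Oral gavage at 40 mg/kg (2 ml/kg) in TPGS–PEG400 solution. Plasma sampled 0.5–31 h, measured by LC-MS/MS (LLOQ 1 ng/ml). Noncompartmental analysis.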

[7] = Cytotoxicity against human MT4 cells after 3 to 4 days by resazurin proliferation assay; assay type: cell-based
In short: (§3)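 Human cell lines in DMEM with 10% heat-inactivated FBS and 2 mM L-glutamine (replicon cells plus 0.75 mg/ml G418 in maintenance). Exposed to compound for 3 to 4 days; resazurin fluorescence read-out. CC50 from inhibition curves.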

Hepatitis C virus [8] = experiment: microbe, parasite or virus in culture
[9] = Cytotoxicity against human HEK293T cells upto 42 uM after 3 to 4 days by resazurin proliferation assay; assay type: cell-based; conditions: hek-293t; in short: as §3
[10] = Ratio of AUC (0 to 31 hrs) in Sprague-Dawley rat spleen to AUC (0 to 31 hrs) in Sprague-Dawley rat plasma at 40 mg/kg, po administered as single dose; assay type: ADME, organism-based; parameters: dose 40 mg/kg, route oral; in short: as §1
Hepatitis C virus [11] = experiment: Antiviral activity against Hepatitis C virus in presence of 40 mg/ml human serum albumin
Hepatitis C virus [12] = experiment: Antiviral activity against Hepatitis C virus 1b infected in human HuH7 cells assessed as viral RNA level after 72 hrs by luciferase reporter gene assay; assay type: functional, organism-based, Hepacivirus hominis; conditions: genotype 1b, Huh-7, 72 h
In short: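 Huh7-Luc cells carrying a genotype 1b con1 subgenomic replicon (clone ET, firefly luciferase, adaptive mutations E1202G/T1280I/K1846T). 2,500 cells/well, serial dilutions, 0.5% DMSO final, no G418. Luciferase signal read after 72 h; EC50 taken from the dose-response curve relative to medium control.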

[13] = Half life (8 to 24 hrs) in Sprague-Dawley rat plasma at 4 mg/kg, iv; assay type: ADME, organism-based; parameters: dose 4 mg/kg, route intravenous
In short: (§4)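 Male SPF Sprague-Dawley rats (200–300 g), n=3. Single slow i.v. tail-vein bolus at 4 mg/kg (2 ml/kg) in 20% hydroxypropyl-β-cyclodextrin, pH 8.0. Plasma sampled 7 min to 31 h, measured by LC-MS/MS (LLOQ 1 ng/ml). Noncompartmental analysis.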

Cathepsin S = Cathepsin S (Homo sapiens, UniProt P25774); experiment: Inhibition of human cathepsin S in human JY cells assessed as p10 accumulation by fluorescence-based assay; assay type: cell-based
Chain of Cathepsin S (P25774 whole entry, the tested form may be a part): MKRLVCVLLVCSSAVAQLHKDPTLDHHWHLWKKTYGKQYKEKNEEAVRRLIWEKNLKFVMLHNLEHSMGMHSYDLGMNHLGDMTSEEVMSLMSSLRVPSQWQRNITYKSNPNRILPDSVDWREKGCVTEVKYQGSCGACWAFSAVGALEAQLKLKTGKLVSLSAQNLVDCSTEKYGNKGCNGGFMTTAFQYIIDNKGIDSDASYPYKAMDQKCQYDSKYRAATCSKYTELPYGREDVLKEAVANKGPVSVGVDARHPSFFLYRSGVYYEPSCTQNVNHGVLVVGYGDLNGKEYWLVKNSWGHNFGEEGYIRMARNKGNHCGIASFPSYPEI
In short: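 Cellular cathepsin S assay in the human JY B-cell line, read as invariant chain degradation (p10 fragment accumulation). Top concentration 10 μM.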

[14] = Apparent volume of distribution at steady-state in Sprague-Dawley rat at 4 mg/kg, iv; assay type: ADME, organism-based; parameters: dose 4 mg/kg, route intravenous; conditions: in vivo; in short: as §4
[15] = Ratio of AUC (0 to 31 hrs) in Sprague-Dawley rat large intestine to AUC (0 to 31 hrs) in Sprague-Dawley rat plasma at 40 mg/kg, po administered as single dose; assay type: ADME, organism-based; parameters: dose 40 mg/kg, route oral; conditions: read-out: Ratio AUC; in short: as §1
[16] = Tmax in Sprague-Dawley rat large intestine; assay type: ADME, tissue-based
In short: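 Male Sprague-Dawley rats given a single oral dose of 40 mg/kg in TPGS–PEG400, three per time point. Tissues dissected at times up to 31 h and measured by LC-MS/MS (LLOQ 5 ng/g).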

[17] = Ratio of AUC (0 to 31 hrs) in Sprague-Dawley rat lung to AUC (0 to 31 hrs) in Sprague-Dawley rat plasma at 40 mg/kg, po administered as single dose; assay type: ADME, organism-based; parameters: dose 40 mg/kg, route oral; in short: as §1
[18] = AUC (0 to infinity) in Sprague-Dawley rat at 40 mg/kg, po; assay type: ADME, organism-based; parameters: dose 40 mg/kg, route oral; conditions: plasma, read-out: AUBC
In short: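 Male specific-pathogen-free Sprague-Dawley rats (200-300 g), three per group; single gastric intubation of vitamin E TPGS-polyethylene glycol 400 solution at 2 ml/kg. Plasma taken from orbital plexus at 0.5, 1, 2, 4, 8, 24 and 31 h; LC-MS/MS (LLOQ 1 ng/ml); noncompartmental analysis; rats fed and watered ad libitum.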

Hepatitis C virus [19] = experiment: Antiviral activity against Hepatitis C virus in presence of 40% human serum
Hepatitis C virus [20] = experiment: microbe, parasite or virus in culture; remark: listed apart in the source
Plasma = experiment: Initial plasma concentration in Sprague-Dawley rat at 4 mg/kg, iv; assay type: ADME, organism-based; parameters: dose 4 mg/kg, route intravenous; conditions: in vivo; in short: as §4
[21] = Ratio of AUC (0 to 31 hrs) in Sprague-Dawley rat liver to AUC (0 to 31 hrs) in Sprague-Dawley rat plasma at 40 mg/kg, po administered as single dose; assay type: ADME, organism-based; parameters: dose 40 mg/kg, route oral; conditions: read-out: Ratio AUC; in short: as §1
Yellow fever virus = experiment: Antiviral activity against Yellow fever virus 17D infected in green monkey veroE6 cells inhibition of virus-induced cytopathic effect at 10 to 100 uM; assay type: functional, organism-based; conditions: Vero
In short: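 Virus-induced cytopathic effect inhibition assay in VeroE6 cells with YFV-17D, with a known positive control in each run; tested up to a top concentration in the 10–100 µM range.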

[22] = Cytotoxicity against human HT1080 cells after 3 to 4 days by resazurin proliferation assay; assay type: cell-based, HT-1080; in short: as §3
[23] = Absolute bioavailability in Sprague-Dawley rat at 40 mg/kg, po; assay type: ADME, organism-based; conditions: in vivo
In short: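 Male SPF Sprague-Dawley rats (200–300 g, n = 3/group). Oral gavage at 40 mg/kg in vitamin E TPGS–PEG 400 solution (2 ml/kg); i.v. reference was a 4 mg/kg tail-vein slow bolus in 20% hydroxypropyl-β-cyclodextrin, pH 8.0. Plasma sampled up to 31 h and assayed by LC-MS/MS (LLOQ 1 ng/ml). Noncompartmental analysis; Fabs = dose-normalized mean AUC0-∞ p.o./i.v.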

[24] = Cmax in Sprague-Dawley rat plasma at 40 mg/kg, po upto 31 hrs by liquid chromatography-tandem mass spectrometry; assay type: ADME, organism-based; parameters: dose 40 mg/kg, route oral; in short: as §2
[25] = Ratio of AUC (0 to 31 hrs) in Sprague-Dawley rat small intestine to AUC (0 to 31 hrs) in Sprague-Dawley rat plasma at 40 mg/kg, po administered as single dose; assay type: ADME, organism-based; parameters: dose 40 mg/kg, route oral; conditions: read-out: Ratio AUC; in short: as §1
[26] = Cytotoxicity against human HuH7 cells upto 42 uM after 3 to 4 days by resazurin proliferation assay; assay type: cell-based; conditions: huh-7; in short: as §3

SMILES: COc1ccc2c(O[C@@H]3C[C@H]4C(=O)N[C@]5(C(=O)NS(=O)(=O)C6CC6)C[C@H]5/C=C\CCCCN(C)C(=O)[C@@H]4C3)cc(-c3nc(C(C)C)cs3)nc2c1C [SIMEPREVIR]
- EC90 (Hepatitis C virus [1]): 120 nM
- Activity [2]: inactive
- Activity (Hepatitis C virus [3]): Active
- Kp [4]: 0.5
- EC50 (Hepatitis C virus [5]): 11.4 nM
- half-life [6]: 2.6 h
- CC50 [7]: 16000 nM
- EC50 ratio (Hepatitis C virus [8]): 1.7
- Activity [9]: Non-toxic
- Kp [10]: 0.3
- EC50 (Hepatitis C virus [11]): 14.1 nM
- EC50 (Hepatitis C virus [12]): 8.1 nM
- EC90 (Hepatitis C virus [12]): 23.6 nM
- half-life [13]: 4 h
- IC50 (Cathepsin S): 800 nM
- Vd [14]: 5.3 L/kg
- Kp [15]: 29
- Tmax [16]: 8 h
- Kp [17]: 0.5
- AUC [18]: 7750 ng·h/mL
- EC50 (Hepatitis C virus [19]): 11.2 nM
- EC50 ratio (Hepatitis C virus [20]): 1.4
- Cp (Plasma): 3560 ng/mL
- Kp [21]: 39
- Activity (Yellow fever virus): inactive
- CC50 [22]: 16000 nM
- bioavailability [23]: 44%
- Cmax [24]: 1430 ng/mL
- Kp [25]: 128
- Activity [26]: Non-toxic

— ChEMBL document CHEMBL1671650, “In vitro activity and preclinical profile of TMC435350, a potent hepatitis C virus protease inhibitor” (Antimicrob Agents Chemother, 2009)
